{"data": "Measurements pooled from the literature", "target": "Carbonic anhydrase 2 (CA2, Homo sapiens, UniProt P00918)", "observed": "enzyme activity", "action": "inhibitor"}
{"SMILES": "CC(C)c1cc2c(c(O)c1O)[C@@]13CCCC(C)(C)[C@@H]1[C@H](OC3=O)[C@H]2O", "measurement": "IC50", "result": "4.18 nM"}
{"SMILES": "O=C(Nc1ccc2c(c1)C=CCP(=O)(O)O2)c1ccc(Cl)cc1", "assay": "stopped-flow", "measurement": "Ki", "result": "> 10000 nM"}
{"SMILES": "Cc1ccc([C@@H]2[C@@H](C(=O)c3cccs3)[C@H](c3ccco3)[C@H]3/C(=N\\NC(N)=S)c4ccccc4[C@H]32)cc1 (racemic)", "assay": "absorbance", "measurement": "IC50", "result": "844 nM"}
{"SMILES": "O=C(Nc1ccc2c(c1)C=CCP(=O)(O)O2)c1ccco1", "assay": "stopped-flow", "measurement": "Ki", "result": "> 10000 nM"}
{"SMILES": "CC(C)c1cc2c(c(O)c1O)[C@@]13CCCC(C)(C)[C@@H]1[C@@H](O)[C@@H]2OC3=O", "measurement": "Ki", "result": "3.57 nM"}
{"SMILES": "NC(=S)N/N=C1/c2ccccc2[C@@H]2[C@H]1[C@@H](c1ccsc1)[C@H](C(=O)c1ccsc1)[C@H]2c1ccsc1 (racemic)", "assay": "absorbance", "measurement": "IC50", "result": "523 nM"}
{"SMILES": "CC(C)c1cc2c(c(O)c1O)[C@@]13CCCC(C)(C)[C@@H]1C[C@@H]2OC3=O", "measurement": "Ki", "result": "8.8 nM"}
{"SMILES": "O=C(Nc1ccc2c(c1)C=CCP(=O)(O)O2)c1ccc([N+](=O)[O-])cc1", "assay": "stopped-flow", "measurement": "Ki", "result": "> 10000 nM"}
{"SMILES": "NC(=S)N/N=C1/c2ccccc2[C@@H]2[C@H]1[C@@H](c1ccc(F)cc1)[C@H](C(=O)c1ccc(F)cc1)[C@H]2c1ccc(F)cc1 (racemic)", "assay": "absorbance", "measurement": "IC50", "result": "605 nM"}
{"SMILES": "Cc1cc(=O)oc2cc(OCCCC[Se]C#N)ccc12", "assay": "stopped-flow", "measurement": "Ki", "result": "> 100000 nM"}
{"SMILES": "NC(=S)N/N=C1/c2ccccc2[C@@H]2[C@H]1[C@@H](c1cccs1)[C@H](C(=O)c1cccs1)[C@H]2c1cccs1 (racemic)", "assay": "absorbance", "measurement": "IC50", "result": "510 nM"}
{"SMILES": "O=C(Nc1ccc(F)cc1)Nc1ccc2c(c1)C=CCP(=O)(O)O2", "assay": "stopped-flow", "measurement": "Ki", "result": "> 10000 nM"}
{"SMILES": "N#C[Se]CCCCOc1ccc2c(-c3ccccc3)cc(=O)oc2c1", "assay": "stopped-flow", "measurement": "Ki", "result": "> 100000 nM"}
{"SMILES": "O=C(Nc1ccc2c(c1)C=CCP(=O)(O)O2)c1ccc(F)cc1", "assay": "stopped-flow", "measurement": "Ki", "result": "> 10000 nM"}
{"SMILES": "CC(C)c1cc2c(c(O)c1O)[C@@]1(C(=O)O)CCCC(C)(C)[C@@H]1CC2", "measurement": "IC50", "result": "3.77 nM"}
